Test results: ChEMBL document CHEMBL2434865, “The influence of positional isomerism on G-quadruplex binding and anti-proliferative activity of tetra-substituted naphthalene diimide compounds” (Bioorg Med Chem, 2013)

How the values were obtained:
WI-38 = experiment: Cytotoxicity against human WI38 cells after 96 hrs by SRB assay; type: cell-based; conditions: WI-38, 96 h
Method in brief: (§1)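 Monolayer cultures were kept at 37 °C in humidified 5% CO2. Media were RPMI 1640 with 2 mM glutamine, 10% FCS and 1 mM pyruvate for 786-O, and MEM with 2 mM glutamine, 1% amino acids and 10% FCS for WI-38. Cells were exposed to compound over a concentration range for 96 h. Cells were fixed with TCA, stained with SRB, dissolved in 10 mM Tris and read at 540 nm. Values were normalized to untreated controls, and IC50 was interpolated as 50% absorbance reduction.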

A549 = experiment: Cytotoxicity against human A549 cells after 96 hrs by SRB assay; type: functional, cell-based; conditions: A549, 96 h
Method in brief: (§2)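 For A549, MCF7, MIA PaCa2 (DMEM with 2 mM glutamine and 10% FCS) and PANC1 (same DMEM), 1000–4000 cells per well were seeded and left 24 h. Compound was added over a concentration range for 96 h at 37 °C in 5% CO2. Cells were fixed with 10% TCA (30 min, 4 °C) and stained with 0.4% SRB in 1% acetic acid for 15 min. Dye was dissolved in 10 mM Tris and read at A540. IC50 was interpolated as the level giving 50% absorbance loss versus untreated cells.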

PANC-1 [1] = experiment: Cytotoxicity against human PANC1 cells after 96 hrs by SRB assay; type: functional, cell-based; conditions: PANC-1, 96 h; method in brief: as §2
MIA PaCa-2 = experiment: Cytotoxicity against human MIAPaCa2 cells after 96 hrs by SRB assay; type: functional, cell-based; conditions: MIA PaCa-2, 96 h; method in brief: as §2
MCF7 = experiment: Cytotoxicity against human MCF7 cells after 96 hrs by SRB assay; type: functional, cell-based; conditions: MCF7, 96 h; method in brief: as §2
[2] = Cytotoxicity against human 786-O cells after 96 hrs by SRB assay; type: functional, cell-based; conditions: 786-0, 96 h; method in brief: as §1
[3] = Cytotoxicity against human RCC4 cells after 96 hrs by SRB assay; type: functional, cell-based; conditions: RCC4, 96 h
Homo sapiens [4] = species on record: Homo sapiens; experiment: Binding affinity to human T-loop 5'-FAM-TATAGCTATATTTTTTTATAGCTATATAMRA-3' at 2 uM after 3 hrs by HT-FRET assay
Method in brief: (§3)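 Oligonucleotides were diluted from 50 µM stock to 400 nM in 60 mM potassium cacodylate pH 7.4, annealed at 95 °C for 10 min, then cooled to RT over 3 h. Ligand came from a 10 mM aqueous stock, was diluted to twice the final level in buffer and mixed 1:1 with DNA, in triplicate. FAM excitation was 450–495 nm and emission 515–545 nm, read every 0.5 °C from 30–100 °C with a 30 s hold. Tm is the first-derivative maximum of the smoothed, normalized curve; ΔTm is relative to DNA without ligand.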

Homo sapiens [5] = species on record: Homo sapiens; experiment: Binding affinity to human T-loop 5'-FAM-TATAGCTATATTTTTTTATAGCTATATAMRA-3' at 1 uM after 3 hrs by HT-FRET assay; method in brief: as §3
Homo sapiens [6] = species on record: Homo sapiens; experiment: Binding affinity to human HSP90B 5'-FAM-GGGCGGGCCAAAGGGAAGGGG-TAMRA-3' at 2 uM after 3 hrs by HT-FRET assay; method in brief: as §3
Homo sapiens [7] = species on record: Homo sapiens; experiment: Binding affinity to human HSP90B 5'-FAM-GGGCGGGCCAAAGGGAAGGGG-TAMRA-3' at 1 uM after 3 hrs by HT-FRET assay; method in brief: as §3
Homo sapiens [8] = species on record: Homo sapiens; experiment: Binding affinity to human HSP90A 5'-FAM-GGGCCAAAGGGAAGGGGTGGG-TAMRA-3' at 2 uM after 3 hrs by HT-FRET assay; method in brief: as §3
Homo sapiens [9] = species on record: Homo sapiens; experiment: Binding affinity to human HSP90A 5'-FAM-GGGCCAAAGGGAAGGGGTGGG-TAMRA-3' at 1 uM after 3 hrs by HT-FRET assay; method in brief: as §3
Homo sapiens [10] = species on record: Homo sapiens; experiment: Binding affinity to human telomeric quadruplex 5'-FAM-GGGTTAGGGTTAGGGTTAGGG-TAMRA-3' at 2 uM after 3 hrs by HT-FRET assay; method in brief: as §3
Homo sapiens [11] = species on record: Homo sapiens; experiment: Binding affinity to human telomeric quadruplex 5'-FAM-GGGTTAGGGTTAGGGTTAGGG-TAMRA-3' at 1 uM after 3 hrs by HT-FRET assay; method in brief: as §3
PANC-1 [12] = experiment: Ratio of IC50 for human MIAPaCa2 cells to IC50 for human PANC1 cells; type: functional

Row | ΔTm (Homo sapiens [4]) [°C] | ΔTm (Homo sapiens [5]) [°C] | ΔTm (Homo sapiens [6]) [°C] | ΔTm (Homo sapiens [7]) [°C] | ΔTm (Homo sapiens [8]) [°C] | ΔTm (Homo sapiens [9]) [°C] | ΔTm (Homo sapiens [10]) [°C] | ΔTm (Homo sapiens [11]) [°C] | SMILES | IC50 (WI-38) [nM] | IC50 (A549) [nM] | IC50 (PANC-1 [1]) [nM] | IC50 (MIA PaCa-2) [nM] | IC50 (MCF7) [nM] | IC50 [2] [nM] | IC50 [3] [nM] | Ratio IC50 (PANC-1 [12])
1 | 0 | 0 | 26 | 22 | 24 | 22 | 16 | < 2 | COCCCNc1cc2c3c(c(NCCCOC)cc4c3c1C(=O)N(CCCN1CCN(C)CC1)C4=O)C(=O)N(CCCN1CCN(C)CC1)C2=O | > 25000 | 5750 | 2500 | 7050 | 17500 | 16100 | 7600 | 
2 | 0 | 0 | 17 | 13 | 23 | 21 | 15 | < 2 | CN1CCN(CCCN2C(=O)c3cc(NC[C@@H]4CCCO4)c4c5c(cc(NC[C@H]6CCCO6)c(c35)C2=O)C(=O)N(CCCN2CCN(C)CC2)C4=O)CC1 | 2300 | 160 | 1500 | 95 | 560 | 390 | 3000 | 
3 | 8 | 2 | 32 | 28 | 36 | 33 | 31 | 26 | CN1CCN(CCN2C(=O)c3cc(NCCCN4CCOCC4)c4c5c(cc(NCCCN6CCOCC6)c(c35)C2=O)C(=O)N(CCN2CCN(C)CC2)C4=O)CC1 | 180 | 20 | 5 | 5 | 21 | 160 | 300 | 
4 | 0 | 0 | 23 | 3 | 27 | 2 | 22 | < 2 | CN1CCN(CCCN2C(=O)c3cc(NCC4CCOCC4)c4c5c(cc(NCC6CCOCC6)c(c35)C2=O)C(=O)N(CCCN2CCN(C)CC2)C4=O)CC1 | 2800 | 460 | 1100 | 137 | 510 | 290 | 2200 | 
5 | 9 | 5 | 34 | 30 | 36 | 34 | 34 | 29 | CN1CCN(CCCN2C(=O)c3cc(NCCCN4CCOCC4)c4c5c(cc(NCCCN6CCOCC6)c(c35)C2=O)C(=O)N(CCCN2CCN(C)CC2)C4=O)CC1 | 300 | 7 | 2 | 50 | 14 | 440 | 610 | 
6 |  |  |  |  |  |  |  |  | CN1CCN(CCCNc2cc3c4c(c(NCCCN5CCN(C)CC5)cc5c4c2C(=O)N(CCCN2CCOCC2)C5=O)C(=O)N(CCCN2CCOCC2)C3=O)CC1 |  |  | 3 |  |  |  |  | 5
